Legend:
[1] = system: Rattus norvegicus; experiment: Hypolipidemic activity in Wistar rat assessed as reduction in plasma cholesterol level at 291 umol/kg/day administered through diet for 4 days; type: functional; details: 96 h
In short: (§1)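 Young male Wistar rats, 170-190 g at start, in groups of six, given compound mixed into Purina Lab Chow ad libitum for 4 or 10 days as stated. Daily dose was calculated from food consumption and body weight. Plasma was taken by cardiac puncture at the end and cholesterol measured by automated procedure. Results are % reduction versus a concurrent untreated control group, with Student's t test.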

[2] = system: Rattus norvegicus; experiment: Hypolipidemic activity in Wistar rat assessed as reduction in plasma triglyceride level at 291 umol/kg/day administered through diet for 4 days; type: functional; details: 96 h
In short: (§2)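 Young male Wistar rats, 170-190 g initial weight, six per group, fed drug mixed thoroughly into Purina Lab Chow ad libitum for the stated days; daily dose calculated from food consumption and body weight. Bled by cardiac puncture at end; plasma cholesterol and triglycerides by automated procedures, expressed as percent reduction versus simultaneous untreated controls; Student's t test.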

[3] = system: Rattus norvegicus; experiment: Increase in liver weight in Wistar rat at 291 umol/kg/day administered through diet for 4 days; type: ADME, organism-based; details: in vivo, po, 96 h
[4] = system: Rattus norvegicus; experiment: Increase in liver weight in Wistar rat at 404 umol/kg/day administered through diet for 4 days; type: ADME, organism-based; details: in vivo, po, 96 h
[5] = system: Rattus norvegicus; experiment: Hypolipidemic activity in Wistar rat assessed as reduction in plasma triglyceride level at 944 umol/kg/day administered through diet for 10 days; type: functional; details: 240 h
[6] = system: Rattus norvegicus; experiment: Hypolipidemic activity in Wistar rat assessed as reduction in plasma triglyceride level at 303 umol/kg/day administered through diet for 10 days; type: functional; details: 240 h; in short: as §2
[7] = system: Rattus norvegicus; experiment: Hypolipidemic activity in Wistar rat assessed as reduction in plasma triglyceride level at 89 umol/kg/day administered through diet for 10 days; type: functional; details: 240 h
[8] = system: Rattus norvegicus; experiment: Hypolipidemic activity in Wistar rat assessed as reduction in plasma cholesterol level at 944 umol/kg/day administered through diet for 10 days; type: functional; details: 240 h
In short: (§3)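 Young male Wistar rats (initial weight 170-190 g), groups of six, fed compound mixed into Purina Lab Chow ad libitum for 4 or 10 days; daily dose calculated from food consumption and body weight. Bled by cardiac puncture; plasma cholesterol and triglycerides by automated procedures; percent reduction versus simultaneous untreated controls, Student's t test.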

[9] = system: Rattus norvegicus; experiment: Hypolipidemic activity in Wistar rat assessed as reduction in plasma cholesterol level at 303 umol/kg/day administered through diet for 10 days; type: functional; details: 240 h; in short: as §1
[10] = system: Rattus norvegicus; experiment: Hypolipidemic activity in Wistar rat assessed as reduction in plasma cholesterol level at 89 umol/kg/day administered through diet for 10 days; type: functional; details: 240 h; in short: as §3
[11] = system: Rattus norvegicus; experiment: Increase in liver weight in Wistar rat at 944 umol/kg/day administered through diet for 10 days; type: ADME, organism-based; details: in vivo, po, 240 h
[12] = system: Rattus norvegicus; experiment: Increase in liver weight in Wistar rat at 303 umol/kg/day administered through diet for 10 days; type: ADME, organism-based; details: in vivo, po, 240 h
[13] = system: Rattus norvegicus; experiment: Increase in liver weight in Wistar rat at 89 umol/kg/day administered through diet for 10 days; type: ADME, organism-based; details: in vivo, po, 240 h
[14] = system: Rattus norvegicus; experiment: Increase in cholesterol level in Wistar rat liver at 944 umol/kg/day administered through diet for 10 days; type: ADME, organism-based; details: in vivo, po, 240 h
[15] = system: Rattus norvegicus; experiment: Increase in cholesterol level in Wistar rat liver at 303 umol/kg/day administered through diet for 10 days; type: ADME, organism-based; details: in vivo, po, 240 h
[16] = system: Rattus norvegicus; experiment: Increase in cholesterol level in Wistar rat liver at 89 umol/kg/day administered through diet for 10 days; type: ADME, organism-based; details: in vivo, po, 240 h
[17] = system: Rattus norvegicus; experiment: Hypolipidemic activity in Wistar rat assessed as reduction in plasma cholesterol level at 463 umol/kg/day administered through diet for 4 days; type: functional; details: 96 h
In short: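 Young male Wistar rats, 170-190 g initial weight, groups of six, given compound mixed thoroughly into Purina Lab Chow ad libitum for 4 or 10 days as stated. Daily dose calculated from food consumption and body weight. Bled by cardiac puncture at end of treatment; plasma cholesterol measured by automated procedure. Expressed as percent reduction versus simultaneous untreated control group; Student's t test.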

[18] = system: Rattus norvegicus; experiment: Hypolipidemic activity in Wistar rat assessed as reduction in plasma triglyceride level at 463 umol/kg/day administered through diet for 4 days; type: functional; details: 96 h
[19] = system: Rattus norvegicus; experiment: Increase in liver weight in Wistar rat at 463 umol/kg/day administered through diet for 4 days; type: ADME, organism-based; details: in vivo, po, 96 h
[20] = system: Rattus norvegicus; experiment: Hypolipidemic activity in Wistar rat assessed as reduction in plasma triglyceride level at 312 umol/kg/day administered through diet for 10 days; type: functional; details: 240 h; in short: as §2
[21] = system: Rattus norvegicus; experiment: Hypolipidemic activity in Wistar rat assessed as reduction in plasma cholesterol level at 312 umol/kg/day administered through diet for 10 days; type: functional; details: 240 h; in short: as §1
[22] = system: Rattus norvegicus; experiment: Increase in liver weight in Wistar rat at 312 umol/kg/day administered through diet for 10 days; type: ADME, organism-based; details: in vivo, po, 240 h
[23] = system: Rattus norvegicus; experiment: Increase in cholesterol level in Wistar rat liver at 312 umol/kg/day administered through diet for 10 days; type: ADME, organism-based; details: in vivo, po, 240 h
[24] = system: Rattus norvegicus; experiment: Hypolipidemic activity in Wistar rat assessed as reduction in plasma cholesterol level at 332 umol/kg/day administered through diet for 4 days; type: functional; details: 96 h; in short: as §1
[25] = system: Rattus norvegicus; experiment: Hypolipidemic activity in Wistar rat assessed as reduction in plasma triglyceride level at 332 umol/kg/day administered through diet for 4 days; type: functional; details: 96 h; in short: as §2
[26] = system: Rattus norvegicus; experiment: Increase in liver weight in Wistar rat at 332 umol/kg/day administered through diet for 4 days; type: ADME, organism-based; details: in vivo, po, 96 h
[27] = system: Rattus norvegicus; experiment: Hypolipidemic activity in Wistar rat assessed as reduction in plasma triglyceride level at 332 umol/kg/day administered through diet for 10 days; type: functional; details: 240 h; in short: as §2
[28] = system: Rattus norvegicus; experiment: Hypolipidemic activity in Wistar rat assessed as reduction in plasma triglyceride level at 169 umol/kg/day administered through diet for 10 days; type: functional; details: 240 h; in short: as §2
[29] = system: Rattus norvegicus; experiment: Hypolipidemic activity in Wistar rat assessed as reduction in plasma triglyceride level at 84 umol/kg/day administered through diet for 10 days; type: functional; details: 240 h
[30] = system: Rattus norvegicus; experiment: Hypolipidemic activity in Wistar rat assessed as reduction in plasma cholesterol level at 332 umol/kg/day administered through diet for 10 days; type: functional; details: 240 h; in short: as §1
[31] = system: Rattus norvegicus; experiment: Hypolipidemic activity in Wistar rat assessed as reduction in plasma cholesterol level at 169 umol/kg/day administered through diet for 10 days; type: functional; details: 240 h; in short: as §1
[32] = system: Rattus norvegicus; experiment: Hypolipidemic activity in Wistar rat assessed as reduction in plasma cholesterol level at 84 umol/kg/day administered through diet for 10 days; type: functional; details: AT84, Plasma, 240 h; in short: as §3
[33] = system: Rattus norvegicus; experiment: Increase in liver weight in Wistar rat at 332 umol/kg/day administered through diet for 10 days; type: ADME, organism-based; details: in vivo, po, 240 h
[34] = system: Rattus norvegicus; experiment: Increase in liver weight in Wistar rat at 169 umol/kg/day administered through diet for 10 days; type: ADME, organism-based; details: in vivo, po, 240 h
[35] = system: Rattus norvegicus; experiment: Increase in liver weight in Wistar rat at 84 umol/kg/day administered through diet for 10 days; type: ADME, organism-based; details: in vivo, po, 240 h
[36] = system: Rattus norvegicus; experiment: Increase in cholesterol level in Wistar rat liver at 332 umol/kg/day administered through diet for 10 days; type: ADME, organism-based; details: in vivo, po, 240 h
[37] = system: Rattus norvegicus; experiment: Increase in cholesterol level in Wistar rat liver at 169 umol/kg/day administered through diet for 10 days; type: ADME, organism-based; details: in vivo, po, 240 h
[38] = system: Rattus norvegicus; experiment: Increase in cholesterol level in Wistar rat liver at 84 umol/kg/day administered through diet for 10 days; type: ADME, organism-based; details: in vivo, po, 240 h

SMILES: CCCCCCCCCCCCCCOc1ccc(C(=O)O)c(OCCCCCCCCCCCCCC)c1
- inhibition in vivo at 291 µmol/kg [1]: 0%
- inhibition in vivo at 291 µmol/kg [2]: 0%
- Activity [3]: 7%

SMILES: CCCCCCCCCCCCCCCCSc1ccc(C(=O)O)cc1
- Activity [4]: 6%

SMILES: CCCCCCCCCCCCc1ccc(C(=O)CC(=O)OC)cc1
- inhibition in vivo at 944 µmol/kg [5]: 84%
- inhibition in vivo at 303 µmol/kg [6]: 63%
- inhibition in vivo at 89 µmol/kg [7]: 6%
- inhibition in vivo at 944 µmol/kg [8]: 53%
- inhibition in vivo at 303 µmol/kg [9]: 37%
- inhibition in vivo at 89 µmol/kg [10]: 4%
- Activity [11]: 20%
- Activity [12]: 7%
- Activity [13]: 8%
- Activity [14]: 151%
- Activity [15]: 97%
- Activity [16]: 38%

SMILES: CCCCCCCCCCCCCCSc1ccc(C(=O)O)s1
- inhibition in vivo at 463 µmol/kg [17]: 15%
- inhibition in vivo at 463 µmol/kg [18]: 61%
- Activity [19]: 4%

SMILES: CCCCCCCCCCCCCCOc1ccc(C(=O)CC(=O)OCCNC(C)=O)cc1
- inhibition in vivo at 312 µmol/kg [20]: 60%
- inhibition in vivo at 312 µmol/kg [21]: 35%
- Activity [22]: 15%
- Activity [23]: 8%

SMILES: CCCCCCCCCCCCCCOc1cc(C(=O)OC)cc(C(=O)OC)c1
- inhibition in vivo at 332 µmol/kg [24]: 5%
- inhibition in vivo at 332 µmol/kg [25]: 39%
- Activity [26]: 0%

SMILES: CCCCCCCCCCCCCCOc1ccc(C(=O)CC(=O)OCc2ccccc2)cc1
- inhibition in vivo at 332 µmol/kg [27]: 43%
- inhibition in vivo at 169 µmol/kg [28]: 70%
- inhibition in vivo at 84 µmol/kg [29]: 8%
- inhibition in vivo at 332 µmol/kg [30]: 24%
- inhibition in vivo at 169 µmol/kg [31]: 15%
- inhibition in vivo at 84 µmol/kg [32]: 16%
- Activity [33]: 5%
- Activity [34]: 1%
- Activity [35]: 0%
- Activity [36]: 10%
- Activity [37]: 2%
- Activity [38]: 0%

From ChEMBL document CHEMBL3272012, “5-(Tetradecyloxy)-2-furancarboxylic acid and related hypolipidemic fatty acid-like alkyloxyarylcarboxylic acids” (J Med Chem, 1977)
